The target of test [1] is Fatty acid synthase (Homo sapiens) (UniProt P49327). Put plainly: Inhibition of fatty acid synthase at a concentration of 150 (uM). In outline: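 Fatty acid synthase partially purified from HL-60 human promyelocytic leukemia cells. Lysate incubated with compound (150 μM), then activity read as rate of NADPH oxidation in presence of acetyl-CoA and malonyl-CoA. Percent inhibition reported as mean ± SEM, at least two experiments.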

The species named for test [2] is Homo sapiens. In words: Inhibition of p21 palmitoylation at a concentration of 10(ug/ml). Format: functional. The method, boiled down:
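T24 cells seeded at ~25% confluency and attached overnight, treated 4 h with compound at 10 μg/mL, then labelled 2 h with [3H]palmitate (100–200 μCi/mL). Lysates in PBS-TDS, protein-normalized (100–300 μg), immunoprecipitated with Y13-259 anti-Ras antibody and Protein G agarose. Pellet radioactivity counted by scintillation. Percent inhibition vs untreated controls, one or two experiments.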

The next test concerns T-24. Put plainly: Inhibition of human T24 cell proliferation. In kind it is functional, cell-based. In outline:
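T24 human bladder carcinoma cells (H-[Val12]-ras overexpressing) in RPMI-1640 with 10% FBS, seeded at 10% confluency, allowed 24 h attachment, then exposed to varying concentrations up to 50 μg/mL for 72 h. Surviving cells measured by sulforhodamine B staining (MTS also used). IC50 vs untreated controls, mean ± SEM of at least three experiments.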

The species named for test [3] is Homo sapiens. In words: The compound was tested for the inhibition of p21 palmitoylation at a concentration of 5(ug/mL). Format: functional. In outline: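 T24 human bladder carcinoma cells seeded at ~25% confluency in 60 mm dishes, attached overnight; treated 4 h with 5 μg/mL compound, then 2 h [³H]palmitate (100–200 μCi/mL). Lysed in PBS-TDS, protein-normalized (100–300 μg), immunoprecipitated with Y13-259 anti-Ras plus Protein G agarose, washed; pellet radioactivity counted. Percent inhibition of p21 palmitoylation vs untreated controls; six experiments, mean ± SEM.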

Structures are written as SMILES. Where only a bound is given, the exact number is not on record here.

Fatty acid synthase (Homo sapiens), sequence (P49327 whole entry, looked up): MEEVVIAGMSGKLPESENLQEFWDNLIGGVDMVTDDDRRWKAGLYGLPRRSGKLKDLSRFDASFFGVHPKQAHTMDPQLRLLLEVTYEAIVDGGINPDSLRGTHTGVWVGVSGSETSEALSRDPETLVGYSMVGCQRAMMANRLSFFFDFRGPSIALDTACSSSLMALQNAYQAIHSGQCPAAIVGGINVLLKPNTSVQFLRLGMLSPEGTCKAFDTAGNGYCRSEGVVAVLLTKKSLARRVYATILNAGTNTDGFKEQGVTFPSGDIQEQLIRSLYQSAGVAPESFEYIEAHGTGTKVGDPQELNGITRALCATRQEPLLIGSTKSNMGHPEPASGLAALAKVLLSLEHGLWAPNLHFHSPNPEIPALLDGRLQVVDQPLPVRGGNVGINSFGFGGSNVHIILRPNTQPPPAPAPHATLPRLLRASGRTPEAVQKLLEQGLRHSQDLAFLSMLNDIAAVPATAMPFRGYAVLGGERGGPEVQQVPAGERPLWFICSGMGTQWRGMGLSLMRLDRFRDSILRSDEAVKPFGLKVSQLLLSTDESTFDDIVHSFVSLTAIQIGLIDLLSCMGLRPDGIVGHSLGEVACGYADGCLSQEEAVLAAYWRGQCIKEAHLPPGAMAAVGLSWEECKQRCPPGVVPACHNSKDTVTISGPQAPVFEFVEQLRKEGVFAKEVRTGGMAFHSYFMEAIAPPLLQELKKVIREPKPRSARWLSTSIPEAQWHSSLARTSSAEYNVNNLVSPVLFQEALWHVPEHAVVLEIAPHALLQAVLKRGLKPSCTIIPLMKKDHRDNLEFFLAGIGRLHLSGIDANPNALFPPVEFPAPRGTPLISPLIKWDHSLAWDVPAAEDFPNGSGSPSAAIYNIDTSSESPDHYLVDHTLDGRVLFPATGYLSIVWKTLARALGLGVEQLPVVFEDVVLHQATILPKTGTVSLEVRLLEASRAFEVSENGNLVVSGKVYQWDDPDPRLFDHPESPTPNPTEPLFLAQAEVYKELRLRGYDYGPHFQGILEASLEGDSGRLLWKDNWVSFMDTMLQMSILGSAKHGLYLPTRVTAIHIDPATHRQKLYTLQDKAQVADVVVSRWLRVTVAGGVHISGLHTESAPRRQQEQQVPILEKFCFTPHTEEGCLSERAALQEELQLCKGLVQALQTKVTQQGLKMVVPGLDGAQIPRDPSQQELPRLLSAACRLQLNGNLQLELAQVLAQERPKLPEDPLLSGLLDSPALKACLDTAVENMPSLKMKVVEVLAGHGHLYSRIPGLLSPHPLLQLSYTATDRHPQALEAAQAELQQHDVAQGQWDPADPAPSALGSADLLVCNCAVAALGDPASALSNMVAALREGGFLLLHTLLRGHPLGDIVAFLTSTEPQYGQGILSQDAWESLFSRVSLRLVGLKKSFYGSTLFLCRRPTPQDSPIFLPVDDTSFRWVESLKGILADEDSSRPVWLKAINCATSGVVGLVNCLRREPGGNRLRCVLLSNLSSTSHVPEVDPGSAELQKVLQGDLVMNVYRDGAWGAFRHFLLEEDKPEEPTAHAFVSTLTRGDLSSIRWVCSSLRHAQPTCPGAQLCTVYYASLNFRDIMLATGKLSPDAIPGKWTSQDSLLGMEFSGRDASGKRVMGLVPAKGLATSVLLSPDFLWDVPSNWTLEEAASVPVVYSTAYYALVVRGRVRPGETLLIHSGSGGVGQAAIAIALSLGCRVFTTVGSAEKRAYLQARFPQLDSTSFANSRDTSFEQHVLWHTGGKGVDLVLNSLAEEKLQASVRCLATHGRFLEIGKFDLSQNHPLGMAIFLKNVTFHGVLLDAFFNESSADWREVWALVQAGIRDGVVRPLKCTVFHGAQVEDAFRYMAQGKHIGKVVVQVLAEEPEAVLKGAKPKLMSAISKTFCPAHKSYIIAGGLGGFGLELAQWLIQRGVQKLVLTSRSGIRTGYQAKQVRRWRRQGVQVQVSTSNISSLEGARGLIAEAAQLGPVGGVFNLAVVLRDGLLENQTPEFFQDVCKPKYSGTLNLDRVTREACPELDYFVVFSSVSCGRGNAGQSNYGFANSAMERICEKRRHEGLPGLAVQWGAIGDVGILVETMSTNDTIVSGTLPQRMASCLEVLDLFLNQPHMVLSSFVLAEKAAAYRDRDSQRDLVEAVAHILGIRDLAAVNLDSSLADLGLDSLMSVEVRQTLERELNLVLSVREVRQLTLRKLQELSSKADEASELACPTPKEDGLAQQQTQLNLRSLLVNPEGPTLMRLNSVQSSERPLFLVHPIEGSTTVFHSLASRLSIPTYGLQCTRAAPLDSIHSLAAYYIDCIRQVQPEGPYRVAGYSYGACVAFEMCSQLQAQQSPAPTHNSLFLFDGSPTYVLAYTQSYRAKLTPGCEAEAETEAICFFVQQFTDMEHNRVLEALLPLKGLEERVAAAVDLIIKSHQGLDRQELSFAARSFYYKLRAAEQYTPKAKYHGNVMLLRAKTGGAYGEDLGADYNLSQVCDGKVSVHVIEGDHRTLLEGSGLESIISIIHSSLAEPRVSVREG

Take `CCCCCCCCCCCC(O)[C@H]1O[C@H]1C(N)=O` (some centres undefined): the results for the inhibition (in test [1]; in the test listed under Homo sapiens [2]) were 6% and 29%, respectively. This molecule gave an IC50 in the test with T-24 of 130 µM.
On the same counts, the results for `CCCCCCCCC1OC(=O)[C@@H]2O[C@H]12` (some centres undefined) are 75%, 32% and above 240 µM.
On the same counts, the results for `CCCCCCCCCCCCCC1OC(=O)[C@@H]2O[C@H]12` (some centres undefined) are 0%, 2% and above 180 µM.
On the same counts, the results for `CCCCCCCCCCCCCCCCCC(O)[C@H]1O[C@H]1C(=O)N(C)C` (some centres undefined) are 3%, 0% and 52 µM.
Consider `CCCCCCCCCCCCCC(O)[C@H]1O[C@H]1C(=O)N(C)C` (some centres undefined), for which the inhibition in test [1] amounted to 5%; in the test listed under Homo sapiens [2], 16%. The same molecule registered an IC50 with T-24 of 69 µM.
On the same counts, the results for `CCCCCCCCCCCCCCCCCC(=O)[C@H]1O[C@H]1C(N)=O` are 0%, 28% and 17 µM.
The corresponding values for `CCCCCCCCCCCC(=O)[C@H]1O[C@H]1C(N)=O` are 44%, 40% and 20 µM.
The corresponding values for `CCCCCCCCC(=O)[C@H]1O[C@H]1C(=O)N(C)C` are 1%, 0% and 140 µM.
Turning to `CCCCCCCCCC(=O)[C@H]1O[C@H]1C(=O)N(C)C`, the inhibition was found to be 2% in test [1] and 17% in the test listed under Homo sapiens [2]. Moreover, half-maximal inhibition in the test on T-24 (IC50) was put at 77 µM.
The corresponding values for `CCCCCCCCCCCCCCCC(O)[C@H]1O[C@H]1C(N)=O` (some centres undefined) are 10%, 40% and 190 µM.
On to `CCCCCCCCC(O)[C@H]1O[C@H]1C(=O)N(C)C` (some centres undefined), for which the values for the inhibition (in test [1]; in the test listed under Homo sapiens [2]) were 0% and 9%, respectively. The half-inhibitory concentration (IC50) in the test on T-24 is above 190 µM.
As for `CCCCCCCCCC1OC(=O)[C@@H]2O[C@H]12` (some centres undefined), the inhibition is 40% in test [1] and 33% in the test filed under Homo sapiens [2]. In addition, in the test on T-24, the IC50 is above 220 µM.
On the same counts, the results for `CCCCCCCCCCCC(O)[C@H]1O[C@H]1C(=O)N(C)C` (some centres undefined) are 9%, 0% and 95 µM.
On the same counts, the results for `NC(=O)[C@H]1O[C@H]1C(=O)c1ccccc1` are 85%, 22% and 15 µM.
On the same counts, the results for `CCCCCCCCCCCCCC(=O)[C@H]1O[C@H]1C(N)=O` are 0%, 47% and 13 µM.
As to `CCCCCCCCCC(=O)[C@H]1O[C@H]1C(N)=O`, the inhibition in test [1] turned out to be 92%; in the test listed under Homo sapiens [2] it was 63%. Moreover, in the test with T-24, the half-inhibitory concentration (IC50) is 7 µM.
Turning to `CN(C)C(=O)[C@H]1O[C@H]1C(=O)c1ccccc1`, the inhibition worked out at 3% in test [1] and 59% in the test filed under Homo sapiens [2]. Also, half-maximal inhibition in the test with T-24 (IC50) required 29 µM.
The corresponding values for `CCCCCCCCCCCC1OC(=O)[C@@H]2O[C@H]12` (some centres undefined) are 4%, 19% and above 200 µM.
The corresponding values for `CCCCCCCCC(O)[C@H]1O[C@H]1C(N)=O` (some centres undefined) are 4%, 16% and above 220 µM.
The corresponding values for `CCCCCCCCC(=O)[C@H]1O[C@H]1C(N)=O` are 74%, 42% and 27 µM.
For the molecule `CCCCCCCCCCCCCCCC(O)[C@H]1O[C@H]1C(=O)N(C)C` (some centres undefined), the inhibition (in test [1]; in the test listed under Homo sapiens [2]) was 0% throughout. The IC50 in the test on T-24 was determined as 62 µM.
In the case of `CCCCCCCCCC(O)[C@H]1O[C@H]1C(=O)N(C)C` (some centres undefined), the inhibition (in test [1]; in the test filed under Homo sapiens [2]) was 0% throughout. The molecule further returned an IC50 in the test with T-24 of 220 µM.
As for `CCCCCCCCCC(O)[C@H]1O[C@H]1C(N)=O` (some centres undefined), the inhibition in test [1] was 5%; in the test listed under Homo sapiens [2], 27%. The same molecule displayed a 50% inhibitory concentration (IC50) with T-24 above 200 µM.
With `CCCCCCCCCCCCCCCC(=O)[C@H]1O[C@H]1C(=O)N(C)C`, the inhibition in test [1] was 0%; in the test filed under Homo sapiens [2], 31%. Also, half-maximal inhibition with T-24 (IC50) required 40 µM.
On to `CCCCCCCCCCCC(=O)[C@H]1O[C@H]1C(=O)N(C)C`, for which the results for the inhibition (in test [1]; in the test filed under Homo sapiens [2]) were 5% and 10%, respectively. This molecule also yielded a half-inhibitory concentration (IC50) in the test with T-24 of 49 µM.
On to `C/C=C/C/C=C/CCC(=O)[C@H]1O[C@H]1C(N)=O` [CERULENIN], for which the inhibition in the test listed under Homo sapiens [3] was 48%; in test [1], 96%. In the test with T-24, the concentration for half-maximal inhibition (IC50) was 17 µM.
On to `CCCCCCCCCCCCCCCCCC(=O)[C@H]1O[C@H]1C(=O)N(C)C`, for which the inhibition in test [1] worked out at 0%; in the test listed under Homo sapiens [2], 21%. Moreover, the IC50 in the test on T-24 was 34 µM.
On the same counts, the results for `CCCCCCCCCCCCCCCCCC1OC(=O)[C@@H]2O[C@H]12` (some centres undefined) are 5%, 45% and above 150 µM.
Turning to `CCCCCCCCCCCCCC(O)[C@H]1O[C@H]1C(N)=O` (some centres undefined), the inhibition in test [1] stood at 3%; in the test filed under Homo sapiens [2], 34%. In the test with T-24, this molecule returned a 50% inhibitory concentration (IC50) of 110 µM.
The corresponding values for `CCCCCCCCCCCCCCCCCC(O)[C@H]1O[C@H]1C(N)=O` (some centres undefined) are 0%, 3% and above 140 µM.
On the same counts, the results for `CCCCCCCCCCCCCC(=O)[C@H]1O[C@H]1C(=O)N(C)C` are 2%, 0% and 40 µM.
On the same counts, the results for `CCCCCCCCCCCCCCCC1OC(=O)[C@@H]2O[C@H]12` (some centres undefined) are 0%, 35% and 140 µM.
On to `CCCCCCCCCCCCCCCC(=O)[C@H]1O[C@H]1C(N)=O`, for which the inhibition in test [1] came to 2%; in the test listed under Homo sapiens [2] it was 67%. The molecule further registered an IC50 in the test on T-24 of 12 µM.
